# Measurements from ChEMBL document CHEMBL1142049, “1-(1-Naphthyl)piperazine as a novel template for 5-HT6 serotonin receptor ligands” (Bioorg Med Chem Lett, 2005).
# Target: T1, 5-hydroxytryptamine receptor 6 (Homo sapiens, UniProt P50406)
# Assay: pA2 against 5-Hydroxytryptamine 6 receptor
# T1 sequence (P50406 whole entry): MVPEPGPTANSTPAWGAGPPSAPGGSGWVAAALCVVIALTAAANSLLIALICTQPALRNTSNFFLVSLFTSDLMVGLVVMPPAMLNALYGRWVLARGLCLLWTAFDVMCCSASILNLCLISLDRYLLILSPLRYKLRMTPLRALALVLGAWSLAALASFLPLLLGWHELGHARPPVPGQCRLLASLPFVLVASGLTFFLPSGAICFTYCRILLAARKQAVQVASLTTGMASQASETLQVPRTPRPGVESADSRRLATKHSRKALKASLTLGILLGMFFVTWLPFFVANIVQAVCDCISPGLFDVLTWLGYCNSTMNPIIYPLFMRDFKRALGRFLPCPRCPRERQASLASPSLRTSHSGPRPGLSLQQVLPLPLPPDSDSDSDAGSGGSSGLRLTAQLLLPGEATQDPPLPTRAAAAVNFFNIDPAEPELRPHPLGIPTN
row,SMILES,pA2
1,O=S(=O)(c1ccccc1)c1ccc(N2CCNCC2)c2ccccc12,7.5

# Target: T1, 5-hydroxytryptamine receptor 6
# Assay: Binding affinity against 5 Hydroxy tryptamine 6 receptor
# In short: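 Human 5-HT6 cDNA transiently expressed in HEK-293 cells, switched to dialyzed-serum medium, harvested 75 h post-transfection, PBS-washed and frozen as pellets. Nonspecific binding defined with 10 µM clozapine. Ki values from triplicate determinations.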
row,SMILES,Ki
1,Nc1ccc(S(=O)(=O)c2ccc(N3CCNCC3)c3ccccc23)cc1,0.9 nM
2,Nc1ccc(S(=O)(=O)c2cc(Br)nc(N3CCNCC3)c2)cc1,~0.1 nM
3,O=C(c1ccccc1)c1ccc(N2CCNCC2)c2ccccc12,57 nM
4,Brc1ccc(N2CCNCC2)c2ccccc12,54 nM
5,Nc1ccc(S(=O)(=O)c2cccc3ccccc23)cc1,34 nM
6,c1ccc(Cc2ccc(N3CCNCC3)c3ccccc23)cc1,35 nM
7,COc1ccccc1N1CCNCC1,1.2 nM
8,CCc1cc(N2CCNCC2)c2ccccc2c1,21 nM
9,Nc1ccc(S(=O)(=O)c2cc(Br)nc(N3CCCC3)c2)cc1,~1 nM
10,c1ccc(-c2ccc(N3CCNCC3)c3ccccc23)cc1,190 nM
11,O=S(=O)(c1ccc(NO)cc1)c1cccc2ccccc12,63 nM
12,O=S(=O)(c1ccccc1)c1ccc(N2CCNCC2)c2ccccc12,3.8 nM
13,c1ccc(-c2cc(N3CCNCC3)c3ccccc3c2)cc1,9.3 nM

# Target: T1, 5-hydroxytryptamine receptor 6
# Assay: Binding affinity against 5-hydroxy tryptamine 6 receptor
# In short: (§1)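 Human 5-HT6 cDNA transiently expressed in HEK-293 cells, switched to dialyzed-serum medium, harvested 75 h post-transfection, PBS-washed and frozen as pellets. [3H]LSD (1 nM final) displaced by unlabeled ligand (1–10,000 nM), 90 min at room temperature in 50 mM Tris-Cl, 10 mM MgCl2, 0.1 mM EDTA, pH 7.40. Nonspecific binding defined with 10 µM clozapine. Ki values from triplicate determinations.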
row,SMILES,Ki
1,c1ccc2c(N3CCNCC3)cccc2c1,120 nM

# Target: T1, 5-hydroxytryptamine receptor 6
# Assay: Binding affinity against 5-hydroxytryptamine 6 receptor
# In short: as §1
row,SMILES,Ki
1,c1ccc2c(N3CCNCC3)cccc2c1,100 nM
